Experimental data reported in ChEMBL document CHEMBL6109171, “Design, Synthesis, and Evaluation of a New Fluorescent Ligand for the M2 Muscarinic Acetylcholine Receptor” (ACS Med Chem Lett, 2025).
pKi: −log10 of the molar value. Activity calls are given as the source filed them. The rule behind the calls is not given here.

Legend:
[1] = Selectivity ratio of Ki for binding affinity to M5 receptor (unknown origin) to Ki for displacement of [3H]-Pirenzepine from human muscarinic M2 receptor
[2] = Selectivity ratio of Ki for binding affinity to M4 receptor (unknown origin) to Ki for displacement of [3H]-Pirenzepine from human muscarinic M2 receptor
[3] = Selectivity ratio of Ki for binding affinity to M3 receptor (unknown origin) to Ki for displacement of [3H]-Pirenzepine from human muscarinic M2 receptor
[4] = Selectivity ratio of Ki for binding affinity to M1 receptor (unknown origin) to Ki for displacement of [3H]-Pirenzepine from human muscarinic M2 receptor
[5] = molecular target: Muscarinic acetylcholine receptor M2 and M4 (Homo sapiens) (UniProt P08173+P08172); assay: Selectivity ratio of Ki for displacement of [3H]-NMS from human muscarinic M4 receptor to Ki for displacement of [3H]-NMS from human muscarinic M2 receptor; assay type: protein assay
How it was run: (§1)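 Membranes from CHO cells transfected with human M1–M5 receptors; competition binding against the orthosteric antagonist [3H]-N-methylscopolamine. Ki values were taken from the competition curves. Ratios divide the Ki at M1, M3, M4 or M5 by the Ki at M2 from the same assay.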

[6] = molecular target: Muscarinic acetylcholine receptors; M1 & M2 (Homo sapiens) (UniProt P11229+P08172); assay: Selectivity ratio of Ki for displacement of [3H]-NMS from human muscarinic M1 receptor to Ki for displacement of [3H]-NMS from human muscarinic M2 receptor; assay type: protein assay; how it was run: as §1
[7] = molecular target: Muscarinic acetylcholine receptors; M2 & M3 (Homo sapiens) (UniProt P20309+P08172); assay: Selectivity ratio of Ki for displacement of [3H]-NMS from human muscarinic M3 receptor to Ki for displacement of [3H]-NMS from human muscarinic M2 receptor; assay type: protein assay; how it was run: as §1
[8] = molecular target: Muscarinic acetylcholine receptor M2 and M5 (Homo sapiens) (UniProt P08172+P08912); assay: Selectivity ratio of Ki for displacement of [3H]-NMS from human muscarinic M5 receptor to Ki for displacement of [3H]-NMS from human muscarinic M2 receptor; assay type: protein assay; how it was run: as §1
[9] = molecular target: T1, Muscarinic acetylcholine receptor M2 (Homo sapiens, UniProt P08172); assay: Displacement of [3H]-NMS from human muscarinic M2 receptor expressed in CHO cells; assay type: cell-based; how it was run: as §1
T1 sequence (P08172 whole entry): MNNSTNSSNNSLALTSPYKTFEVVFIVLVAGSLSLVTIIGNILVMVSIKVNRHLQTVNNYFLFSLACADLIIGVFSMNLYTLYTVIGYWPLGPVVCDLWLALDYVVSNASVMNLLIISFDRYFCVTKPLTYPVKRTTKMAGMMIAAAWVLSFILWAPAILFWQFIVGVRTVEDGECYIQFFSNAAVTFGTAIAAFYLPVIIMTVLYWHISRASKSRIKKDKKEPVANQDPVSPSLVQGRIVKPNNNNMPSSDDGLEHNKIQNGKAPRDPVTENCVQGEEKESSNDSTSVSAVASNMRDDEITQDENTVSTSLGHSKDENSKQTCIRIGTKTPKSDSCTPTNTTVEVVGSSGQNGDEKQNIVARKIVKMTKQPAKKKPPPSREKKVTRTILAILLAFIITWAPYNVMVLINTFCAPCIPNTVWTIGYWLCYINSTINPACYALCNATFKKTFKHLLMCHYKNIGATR

[10] = molecular target: T2, Muscarinic acetylcholine receptor M2 (Homo sapiens) (UniProt P08172); conditions: HEK293T, filed as antagonist
T2 sequence (whole entry): T1 sequence (P08172 whole entry)

[11] = Photostability of compound in PBS buffer at 4 W/450 nm measured after 10 mins; assay type: physicochemical
How it was run: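 Probe in PBS (pH 7) under continuous light (4 W, 450 nm); fluorescence intensity was followed over irradiation time up to 10 min.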

[12] = molecular target: T2, Muscarinic acetylcholine receptor M2 (Homo sapiens); assay: Binding affinity to human M2 receptor expressed in HEK293T cells by two-photon microscopic analysis; assay type: cell-based; conditions: filed as antagonist
[13] = molecular target: T2, Muscarinic acetylcholine receptor M2 (Homo sapiens); assay: Binding affinity to human M2 receptor expressed in HEK293T cells measured for 3 min by confocal microscopic analysis; assay type: cell-based; conditions: filed as antagonist
[14] = molecular target: T2, Muscarinic acetylcholine receptor M2 (Homo sapiens); assay: Binding affinity to N-terminal human M2 receptor expressed in HEK293T cell pretreated for 5 mins in presence of atropine by BRET assay; assay type: cell-based; conditions: filed as antagonist, dose <= 1000.0 nM
[15] = molecular target: T2, Muscarinic acetylcholine receptor M2 (Homo sapiens); assay: Binding affinity to human M2 receptor expressed in HEK293T cell membrane cells by STED microscopic analysis; assay type: cell membranes; conditions: filed as antagonist
[16] = molecular target: T2, Muscarinic acetylcholine receptor M2 (Homo sapiens); assay: Binding affinity to human M2 receptor expressed in HEK293T cells by confocal microscopic analysis; assay type: cell-based

Chain of Muscarinic acetylcholine receptor M2 and M5 (Homo sapiens) (P08912 whole entry, looked up, one chain of several): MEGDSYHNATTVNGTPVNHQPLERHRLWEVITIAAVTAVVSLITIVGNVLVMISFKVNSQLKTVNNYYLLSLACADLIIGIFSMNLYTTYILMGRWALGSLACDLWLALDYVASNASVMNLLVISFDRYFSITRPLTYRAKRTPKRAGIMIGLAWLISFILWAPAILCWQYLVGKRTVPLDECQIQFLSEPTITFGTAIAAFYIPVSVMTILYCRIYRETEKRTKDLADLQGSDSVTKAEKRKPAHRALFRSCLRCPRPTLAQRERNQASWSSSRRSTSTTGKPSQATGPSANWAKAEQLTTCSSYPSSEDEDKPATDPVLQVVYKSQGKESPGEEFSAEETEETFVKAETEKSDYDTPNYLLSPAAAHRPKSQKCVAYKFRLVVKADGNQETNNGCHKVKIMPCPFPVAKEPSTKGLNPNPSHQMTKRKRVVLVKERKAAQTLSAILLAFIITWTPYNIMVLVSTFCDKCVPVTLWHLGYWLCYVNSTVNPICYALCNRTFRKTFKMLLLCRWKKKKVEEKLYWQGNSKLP

Row | SMILES | Ratio Ki [5] | Ratio Ki [6] | Ratio Ki [7] | Ratio Ki [8] | pKi [9] | also measured
1 | CCN(CC)CC1CCCCN1CC(=O)N1c2ccccc2C(=O)Nc2cccnc21 (stereo not given) | – | – | – | – | – | Ratio Ki [1]: 44; Ratio Ki [2]: 4; Ratio Ki [3]: 16; Ratio Ki [4]: 7
2 | CCCC(C)(C)C(=O)N(CC)CCCC1CCN(CC(=O)N2c3ccc(Cl)cc3C(=O)Nc3cccnc32)CC1 | – | – | – | – | – | Ratio Ki [1]: 48; Ratio Ki [2]: 6; Ratio Ki [3]: 26; Ratio Ki [4]: 355
3 | CN(C)c1ccc2c(-c3ccc(C(=O)NCCNC(=O)CCc4cn(CCCCC5CCN(CC(=O)N6c7ccccc7NC(=O)c7ccccc76)CC5)cn4)cc3C(=O)[O-])c3ccc(=[N+](C)C)cc-3oc2c1 | 2 | 3.4 | 72.4 | 155 | 8.77 | –
4 | CN(C)c1ccc2c(-c3ccc(C(=O)NCCN4CCN(CCCCC5CCN(CC(=O)N6c7ccccc7NC(=O)c7ccccc76)CC5)CC4)cc3C(=O)[O-])c3ccc(=[N+](C)C)cc-3oc2c1 | 4.1 | 10.7 | 339 | 741 | 9.70 | –
5 | Cc1cc(/C=C/C=C/c2ccc(N(C)C)cc2)cc(C)[n+]1CCN1CCN(CCCCC2CCN(CC(=O)N3c4ccccc4NC(=O)c4ccccc43)CC2)CC1 | 3.2 | 4 | 50.1 | 126 | 8.49 | –
6 | Nc1ccccc1C(=O)N1CCC(N2CCC(Cc3ccc(S(=O)(=O)c4cccc(Cl)c4)cc3)CC2)CC1 | – | – | – | – | – | Ka [10]: 8.06 10^3/s/M
7 | Cc1cc(/C=C/C=C/c2ccc(N(C)C)cc2)cc(C)[n+]1CCNC(=O)CCc1cn(CCCCC2CCN(CC(=O)N3c4ccccc4NC(=O)c4ccccc43)CC2)cn1 | 4.7 | 5.4 | 93.3 | 77.6 | 9.05 | –
8 | O=C(CCCCCNC(=O)COc1ccc(/C=C/C2=[N+]3C(=Cc4ccc(-c5cccs5)n4[B-]3(F)F)C=C2)cc1)NCCNC(=O)CCc1cn(CCCCC2CCN(CC(=O)N3c4ccccc4NC(=O)c4ccccc43)CC2)cn1 | 0.6 | 1.4 | 53.7 | 14.5 | 9.15 | –
9 | CC1(C)C(/C=C/C=C/C=C2/N(CCCCCC(=O)NCCNC(=O)CCc3cn(CCCCC4CCN(CC(=O)N5c6ccccc6NC(=O)c6ccccc65)CC4)cn3)c3cccc(S(=O)(=O)O)c3C2(C)C)=[N+](CCCCS(=O)(=O)[O-])c2ccccc21 | 39.8 | 6.3 | 200 | 200 | 9.10 | –
10 | O=C(CCOCCOCCNC(=O)c1ccc(-c2c3cc(F)c(=O)cc-3oc3cc(O)c(F)cc23)c(C(=O)O)c1)NCCOCCOCCNc1ccccc1C(=O)N1CCC(N2CCC(Cc3ccc(S(=O)(=O)c4cccc(Cl)c4)cc3)CC2)CC1 | – | – | – | – | – | Stability [11]: Stable; Activity [12]: Active; Activity [13]: Active; Activity [14]: Dose-dependent-effect; Activity [15]: Active; Activity [16]: inactive
11 | Cc1cc(/C=C/c2cc3c4c(c2)CCCN4CCC3)cc(C)[n+]1CCN1CCN(CCCCC2CCN(CC(=O)N3c4ccccc4NC(=O)c4ccccc43)CC2)CC1 | 2.8 | 5 | 66 | 132 | 9.00 | –
12 | Cc1cc(/C=C/c2cc3c4c(c2)CCCN4CCC3)cc(C)[n+]1CCNC(=O)CCc1cn(CCCCC2CCN(CC(=O)N3c4ccccc4NC(=O)c4ccccc43)CC2)cn1 | 1.9 | 5.2 | 51.3 | 30.1 | 8.89 | –
